The text below walks through data of ChEMBL document CHEMBL1122658, “Amnesia-reversal activity of a series of N-[(disubstituted-amino)alkyl] -2-oxo-1-pyrrolidineacetamides, including pramiracetam” (1984).

Assay [1] deals with Mus musculus. The assay is described as follows: Compound was evaluated for the ability to reverse electroconvulsive shock (ECS) induced amnesia in mice, after administering intraperitoneally, at a dose of 40 mg/kg. The format is functional. Conditions: route intraperitoneal. The method, boiled down: (§1)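 Male CF-1 mice (20-25 g), five groups of 20, trained in one trial on step-through inhibitory avoidance (darkened chamber). ECS given 2 h after training. Test drug or vehicle placebo injected ip 2 h after ECS, 1 h before retention test. Entry into box within 60 s scored as amnesia. % reversal = (drug − base-line ECS+placebo)/(ceiling no-ECS+placebo − base-line) ×100.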

Assay [2] concerns Mus musculus. Kind of assay: Ability to reverse electroconvulsive shock induced amnesia in mice, after administering intraperitoneally at a dose of 20.0 mg/kg. The format is functional. Conditions: route intraperitoneal. Put shortly:
as §1

Assay [3] has as its system Mus musculus. Kind of assay: Ability to reverse electroconvulsive shock (ECS) induced amnesia in mice, after administering intraperitoneally, at a dose of 0.63 mg/kg. The format is functional. Conditions: route intraperitoneal. Put shortly:
as §1

Assay [4] relates to Mus musculus. Kind of assay: Ability to reverse electroconvulsive shock induced amnesia in mice, after administering intraperitoneally at a dose of 1.25 mg/kg. The format is functional. To be noted: route intraperitoneal. The method, boiled down:
as §1

For assay [5], the system named is Mus musculus. Kind of assay: Ability to reverse electroconvulsive shock (ECS) induced amnesia in mice, after administering intraperitoneally, at a dose of 10.0 mg/kg. The format is functional. To be noted: route intraperitoneal. Put shortly:
as §1

The subject of assay [6] is Mus musculus. Kind of assay: Ability to reverse electroconvulsive shock induced amnesia in mice, after administering intraperitoneally at a dose of 2.5 mg/kg. The format is functional. To be noted: route intraperitoneal. The method, boiled down:
as §1

The test system of assay [7] is Mus musculus. Kind of assay: Ability to reverse electroconvulsive shock induced amnesia in mice, after administering intraperitoneally at a dose of 5 mg/kg. Conditions: route intraperitoneal. The format is functional. The method, boiled down:
as §1

For assay [8], the system named is Mus musculus. Kind of assay: Ability to reverse electroconvulsive shock (ECS) induced amnesia in mice, after administering intraperitoneally, at a dose of 80 mg/kg. The format is functional. To be noted: route intraperitoneal. Put shortly:
as §1

For assay [9], the system named is Mus musculus. The assay is described as follows: Ability to reverse electroconvulsive shock (ECS) induced amnesia in mice, after administering intraperitoneally, at a dose of 80.0 mg/kg. The format is functional. Conditions: route intraperitoneal. The method, boiled down: as §1
Assay [10] relates to Mus musculus. The assay is described as follows: Compound was evaluated for the ability to reverse electroconvulsive shock (ECS) induced amnesia in mice, after administering intraperitoneally, at a dose of 5 mg/kg. The format is functional. Conditions: route intraperitoneal. The method, boiled down:
as §1

Assay [11] relates to Mus musculus. Kind of assay: Ability to reverse electroconvulsive shock induced amnesia in mice, after administering intraperitoneally at a dose of 20 mg/kg. To be noted: route intraperitoneal. The format is functional. The method, boiled down:
as §1

Assay [12] relates to Mus musculus. The assay is described as follows: Compound was evaluated for the ability to reverse electroconvulsive shock (ECS) induced amnesia in mice, after administering intraperitoneally, at a dose of […] mg/kg. The format is functional. The method, boiled down:
as §1

The subject of assay [13] is Mus musculus. Kind of assay: Ability to reverse electroconvulsive shock (ECS) induced amnesia in mice, after administering intraperitoneally, at a dose of 160 mg/kg. The format is functional. To be noted: route intraperitoneal. Put shortly: as §1
Assay [14] deals with Mus musculus. The assay is described as follows: Compound was evaluated for the ability to reverse electroconvulsive shock (ECS) induced amnesia in mice, after administering intraperitoneally, at a dose of 320 mg/kg. The format is functional. To be noted: route intraperitoneal. Put shortly: as §1
The test system of assay [15] is Mus musculus. Kind of assay: Compound was evaluated for the ability to reverse electroconvulsive shock (ECS) induced amnesia in mice, after administering intraperitoneally, at a dose of 320.0 mg/kg; 18 of 20 mice died at this dose before completion of the test. The format is functional, organism-based. Also noted: dose 320 mg/kg. Put shortly:
as §1

For assay [16], the system named is Mus musculus. The assay is described as follows: Compound was evaluated for the ability to reverse electroconvulsive shock (ECS) induced amnesia in mice, after administering intraperitoneally, at a dose of 40.0 mg/kg. To be noted: route intraperitoneal. The format is functional. Put shortly: as §1
For assay [17], the system named is Mus musculus. Kind of assay: Ability to reverse electroconvulsive shock (ECS) induced amnesia in mice, after administering intraperitoneally, at a dose of 5 mg/kg. The format is functional. To be noted: route intraperitoneal. Put shortly: as §1
Assay [18] relates to Mus musculus. Kind of assay: Compound was evaluated for the ability to reverse electroconvulsive shock (ECS) induced amnesia in mice, after administering intraperitoneally, at a dose of 10 mg/kg. To be noted: route intraperitoneal. The format is functional. The method, boiled down:
as §1

The test system of assay [19] is Mus musculus. Kind of assay: Compound was evaluated for the ability to reverse electroconvulsive shock (ECS) induced amnesia in mice, after administering intraperitoneally, at a dose of 80.0 mg/kg; 18 of 20 mice died at this dose. The format is functional. Conditions: route intraperitoneal. Put shortly:
as §1

In assay [20] the test system is Mus musculus. Kind of assay: Ability to reverse electroconvulsive shock (ECS) induced amnesia in mice, after administering intraperitoneally, at a dose of 0.31 mg/kg. The format is functional. To be noted: route intraperitoneal. Put shortly:
as §1

“And” between values parts separate entries of the source, which are not always exact repeats. Identical values can stand only once.

On to `[Cl-].[Li+]` [CHLOROLITHIUM], for which the Amnesia reversal in the assay on Mus musculus [1] was found to be 30%; with Mus musculus [2], 25%; with Mus musculus [3] it was 15%; in the assay with Mus musculus [4], 10%; in the assay with Mus musculus [5], 30%; in the assay with Mus musculus [6], 15%. Moreover, the figures for the Amnesia reversal in the assay with Mus musculus [7] and with Mus musculus [8] were 15% and 20%, respectively.

With `CC(C)CN(CCNC(=O)CN1CCCC1=O)CC(C)C`, the Amnesia reversal in the assay with Mus musculus [2] is reported as 25%; with Mus musculus [4], 25%; with Mus musculus [5], 25%; with Mus musculus [6], 33%; in the assay with Mus musculus [7], 54%; in the assay with Mus musculus [9] it was 15%.

Take `CC1CCCC(C)N1CCCNC(=O)CN1CCC(c2ccccc2)C1=O` (configuration not stated): the Amnesia reversal in the assay with Mus musculus [10] was found to be 50%; in the assay with Mus musculus [8], 0%; in the assay on Mus musculus [11], 67%.

`CC1CCCCN1CCCNC(=O)CN1CCCC1=O` (configuration not stated): the Amnesia reversal in the assay on Mus musculus [12] is given as 10%; with Mus musculus [2] it was 33%; in the assay with Mus musculus [3], 0%; in the assay with Mus musculus [4], 0%; in the assay with Mus musculus [7] it was 33%; in the assay with Mus musculus [9] it was 17%.

As to `CC(C)(CNC(=O)CN1CCCC1=O)N1CCCCC1`, the Amnesia reversal in the assay with Mus musculus [1] is recorded as 73%; in the assay with Mus musculus [2] it was 27%; in the assay with Mus musculus [13], 45%; with Mus musculus [14] it was 27%; in the assay on Mus musculus [7], 18%; with Mus musculus [9] it was 55%.

Regarding `CC1CCCC(C)N1CCCCNC(=O)CN1CCCC1=O` (configuration not stated), the Amnesia reversal was 18 of 20 mice died at this dose before completion of the test in the assay on Mus musculus [15]; 60% in the assay on Mus musculus [13]; 50% with Mus musculus [7]; 100% in the assay on Mus musculus [8]; 60% with Mus musculus [11].

Turning to `N[C@@H]1C[C@H]1c1ccccc1.N[C@H]1C[C@@H]1c1ccccc1` [TRANYLCYPROMINE], the Amnesia reversal is 10% in the assay with Mus musculus [4], 10% in the assay on Mus musculus [5], 5% in the assay with Mus musculus [6] and 15% in the assay with Mus musculus [7].

Turning to `NC1=NC(=O)C(c2ccccc2)O1` (configuration not stated) [PEMOLINE], the Amnesia reversal is recorded as 56% in the assay on Mus musculus [16]; 20% with Mus musculus [6]; 20% with Mus musculus [17]; 44% with Mus musculus [11]; 56% in the assay on Mus musculus [18].

Take `CCC1CCC(=O)N1CC(=O)NCCCN1C(C)CCCC1C` (configuration not stated): the Amnesia reversal in the assay with Mus musculus [2] amounted to 42%; in the assay with Mus musculus [4] it was 20%; in the assay with Mus musculus [6], 50%; in the assay with Mus musculus [17], 50%; in the assay on Mus musculus [19] it was 42%.

Take `O=C(CN1CCCC1=O)NCCCN1CCOCC1`: the Amnesia reversal is 17% in the assay on Mus musculus [2]; 54% in the assay with Mus musculus [13]; 15% in the assay on Mus musculus [14]; 0% with Mus musculus [7]; 58% in the assay on Mus musculus [9].

For `CN(C)CCCN1c2ccccc2CCc2ccccc21` [IMIPRAMINE], the Amnesia reversal turned out to be 15% in the assay with Mus musculus [16], 10% in the assay with Mus musculus [7], 5% in the assay with Mus musculus [11] and 10% in the assay on Mus musculus [18].

On to `NC(=O)CN1CCCC1=O` [PIRACETAM], for which the Amnesia reversal is 15% in the assay on Mus musculus [10]; 10% in the assay with Mus musculus [17]; 15% and 10% in the assay on Mus musculus [8] (80 mg/kg); 20% in the assay on Mus musculus [11].

On to `CN1CCC[C@H]1c1cccnc1` [NICOTINE], for which the Amnesia reversal was determined as 20% with Mus musculus [20]; 5% with Mus musculus [3]; 0% with Mus musculus [4]; 5% in the assay with Mus musculus [6]; 0% in the assay with Mus musculus [7].

Take `CCC1CCC(=O)N1CC(=O)NCCN(C(C)C)C(C)C` (configuration not stated): the Amnesia reversal is 17% in the assay with Mus musculus [2]; 20% in the assay on Mus musculus [3]; 20% with Mus musculus [4]; 60% in the assay on Mus musculus [5]; 58% in the assay with Mus musculus [6]; 58% with Mus musculus [7].

For `Cn1c(=O)c2c(ncn2C)n(C)c1=O` [CAFFEINE], the Amnesia reversal in the assay on Mus musculus [20] was found to be 10%; with Mus musculus [3], 5%; in the assay on Mus musculus [4] it was 0%; in the assay on Mus musculus [6], 10%; in the assay on Mus musculus [17], 0%.

For the molecule `COC(=O)C(c1ccccc1)C1CCCCN1` (configuration not stated) [METHYLPHENIDATE], the Amnesia reversal is listed as 15% with Mus musculus [2]; 15% in the assay with Mus musculus [4]; 10% in the assay with Mus musculus [5]; 10% in the assay on Mus musculus [6]; 15% in the assay with Mus musculus [7].

For `CCC1(C)CC(=O)NC1=O` (configuration not stated) [ETHOSUXIMIDE], the Amnesia reversal in the assay with Mus musculus [1] came to 10%; in the assay on Mus musculus [13], 10%; in the assay with Mus musculus [8], 10%; with Mus musculus [11], 12%; in the assay with Mus musculus [18], 15%.

Take `C1CCc2nnnn2CC1` [PENTYLENETETRAZOL]: the Amnesia reversal stood at 15% with Mus musculus [1]; 15% in the assay with Mus musculus [6]; 20% in the assay with Mus musculus [7]; 15% with Mus musculus [11]; 10% in the assay with Mus musculus [18].
